Source: PubChem BioAssay (Broad Institute)
An excerpt weighted towards active compounds, which were near 2.9% of everything screened.
Env fusion inh = inhibitors of HIV-1 Env-driven cell-cell fusion, primary screen, HeLa-JRFL effector, CEM21 target cells, luciferase; AID 651610, 2012; inhibition, % at 12.3 µM; 360,000 tested, 1.1% active;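 active means mean replicate inhibition score of at least 50 and every replicate individually at or above 50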;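 further: 0% = plate neutral controls and 100% = maraviroc near 300 nM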
PAX8 inh HTS = inhibitors of PAX8-driven TPO luciferase reporter, primary screen, RMG-I cells, single concentration | SteadyGlo, 24 h | 360,000 tested, 1.2% active | inhibition, % at 12.6 µM;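 active means mean replicate inhibition at least 60% with every replicate also reaching 60%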;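 further: luciferase light reporting Pax8 driven TPO promoter activity; plate controls were median of neutral control wells for no effect and mitoxantrone controls for full effect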
dFosB activator = activators of delta FosB homodimer, primary screen, biochemical, fluorescence polarization, TAMRA-CDK5 oligo, single point; Protein FosB (Mus musculus), P13346; purified delta FosB; percent of positive-control signal above neutral wells; activation, % at 25 µM; 340,000 tested, 0.99% active; AID 493131, 2011;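 active means mean activation above about 17%, with every replicate also reaching it, limit read from the data, passing the limit was not always enough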
GSIS activator = GLuc luminescence reporter in INS-1E cells, primary screen for activators of glucose-dependent secretion of insulin. INS-1E GLuc reporter insulin secretion, 2-3 h. activation, % at 16.6 µM. 370,000 tested, 0.61% active;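 active means lowest replicate activation of at least 40%, so every replicate reaches that level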;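 further: 0% = median of neutral control wells and 100% = median of IBMX positive control wells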
CDK5 p35 inh = inhibitors of human CDK5/p35 kinase, primary screen, biochemical, single concentration; inhibition, % at 10 µM; 330,000 tested, 0.01% active; Cyclin-dependent kinase 5 (Homo sapiens) + Cyclin-dependent kinase 5 activator 1 (Homo …; Recombinant CDK5/p35, ADP-Glo luminescence, 60 min;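 active means highest replicate inhibition of at least 50% and at least 75% of replicates reaching 50%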;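 further: plate controls were DMSO neutral control for no effect and GW8510 at 10 µM for full effect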
Target sequence (Q00535 whole entry, looked up): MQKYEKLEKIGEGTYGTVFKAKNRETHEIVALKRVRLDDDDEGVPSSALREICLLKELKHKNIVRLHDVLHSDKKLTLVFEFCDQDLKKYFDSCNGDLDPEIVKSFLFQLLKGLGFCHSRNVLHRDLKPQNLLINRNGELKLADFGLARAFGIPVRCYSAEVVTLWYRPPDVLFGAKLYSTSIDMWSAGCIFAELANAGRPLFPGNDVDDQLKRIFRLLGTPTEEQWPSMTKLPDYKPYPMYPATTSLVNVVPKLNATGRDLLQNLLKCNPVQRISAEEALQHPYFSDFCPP
Target sequence (Q15078 whole entry, looked up): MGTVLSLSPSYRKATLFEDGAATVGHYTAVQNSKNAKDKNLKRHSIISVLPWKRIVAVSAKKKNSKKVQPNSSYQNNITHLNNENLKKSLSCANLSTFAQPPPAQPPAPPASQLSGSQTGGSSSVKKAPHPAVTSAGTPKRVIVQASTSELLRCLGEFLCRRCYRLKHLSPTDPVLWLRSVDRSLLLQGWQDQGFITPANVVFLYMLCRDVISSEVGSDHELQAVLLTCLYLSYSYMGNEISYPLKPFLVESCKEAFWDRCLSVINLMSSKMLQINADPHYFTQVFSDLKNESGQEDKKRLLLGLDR
Cneo AK release = Cryptococcus neoformans cell lysis inducers, primary screen, AK release luminescence, single concentration; C. neoformans lysis, adenylate kinase release luminescence, 4 h; normalised: neutral wells 0, clomiphene wells 100; 360,000 tested, 0.2% active; AID 651654, 2012; lysis activity, % at 15 µM;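 active means mean lysis activity across replicates of at least 80%, whatever share of replicates individually reach that level; inactive means mean lysis activity below 80%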
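read-out = cell lysis signal | test system = log-phase Cryptococcus neoformans yeast cells | input = cells at 5 × 10^6 per mL | medium = fresh YPD growth medium | signal = luminescent adenylate kinase detection reagent | timing = 4 h at 37 °C static, read 1 h later | dosing = single dose | controls = Clomiphene as positive lysis control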
* = called active by the depositor; ? = inconclusive; · = no result given; [ ] = remark or other dose.

SMILES | Env fusion inh | PAX8 inh HTS | dFosB activator | GSIS activator | CDK5 p35 inh | Cneo AK release
CCC(C)(C)NC(=O)C(c1sccc1C)N(Cc1ccco1)C(=O)c1csnn1 (stereo not given) | 55* | -3 | -14 | 110 | -6 | 2
CCNC(=O)N(C)[C@H]1C[C@@H](c2ccccc2)N(C(C)=O)C[C@H]1CO | 0 | -8 | · | -7 | · | ·
CCOC(=O)[C@]12CCCC=C1N(Cc1cccc3ccccc13)C(=O)[C@H](CC(=O)N1CCN(C(=O)c3ccco3)CC1)C2 | -4 | 85* | · | -13 | · | ·
CC(C)NC(=O)N(C)C[C@H]1Oc2ccc(NS(C)(=O)=O)cc2C(=O)N(C)C[C@H]1C | · | · | · | 6 | · | ·
C[C@H]1CN([C@@H](C)CO)C(=O)c2cc(C#CC3CCCC3)cnc2O[C@@H]1CN(C)C(=O)c1ccncc1 | 7[16.7 µM] | -7 | · | -3 | · | ·
CCS(=O)(=O)Nc1ccc2c(c1)C(=O)N(C)C[C@@H](OC)[C@@H](C)CN(C(=O)NC(C)C)[C@@H](C)CO2 | · | · | · | 14 | · | 2
COCCNC(=O)C[C@@H]1C=C[C@@H](NS(=O)(=O)c2ccc(C)cc2)[C@@H](CO)O1 | 3[16.7 µM] | 0 | · | 20 | · | -1
C[C@@H]1CCCCO[C@H](CN(C)Cc2ccc(C(F)(F)F)cc2)[C@@H](C)CN([C@H](C)CO)C(=O)c2cc(NC(=O)Nc3ccccc3)ccc2O1 | -12[16.7 µM] | 20 | · | 4 | · | -4
C[C@H](CO)N1C[C@H](C)[C@H](CN(C)C(=O)Nc2ccc3c(c2)OCO3)Oc2ccc(NS(=O)(=O)c3ccc(F)cc3)cc2CC1=O | -5[16.7 µM] | -12 | · | 1 | · | ·
CC(C)NC(=O)N(C)C[C@@H]1Oc2cc(-c3ccncc3)ccc2S(=O)(=O)N([C@H](C)CO)C[C@@H]1C | -13[16.7 µM] | · | · | 7 | · | -1
C/C(=N\OCc1cccc(C(=O)O)c1)c1ccc(Cl)cc1 | 62* | 81* | · | -6 | · | -1
Oc1ccc(Nc2nc(NCC3CCCO3)c3ccccc3n2)cc1 (stereo not given) | -11 | · | 15 | · | 2 | 0
COc1ccc(S(=O)(=O)Nc2ccc3c(c2)C(=O)N([C@@H](C)CO)C[C@@H](C)[C@H](CN(C)Cc2ccc(C(F)(F)F)cc2)OCCCC[C@H](C)O3)cc1 | ? | 96* | · | -13 | · | 12
C=COC(=O)NC1CCc2cc(OC)c(OC)c(OC)c2-c2ccc(SC)c(=O)cc21 (stereo not given) | -384 | 65* | -9 | -11 | -1 | ·
CCc1ccc(/C=C2\SC(=S)N(CCCC(=O)NC3=NCCS3)C2=O)cc1 | 59* | 13 | · | · | · | -1
O=C(Cn1nnc(-c2ccccc2F)n1)Nc1ccc2c(c1)OCCO2 | -22 | -9 | 14 | 17 | -1 | 4
C[n+]1c(-c2ccccc2)cc2c(=Cc3ccc([N+](=O)[O-])cc3)c3ccccc3n21 | -369 | 74* | -8 | 4 | 2 | ·
COc1ccc(C(NC(C)=O)c2ccc3cccnc3c2O)c(OC)c1 (stereo not given) | · | · | -3 | · | -1 | 4
CCOC(=O)C1(C)CCCCN1C(=O)c1cccc(Cl)c1 (stereo not given) | -14 | -6 | · | 96* | · | 3
CC(C)C[C@H](NC(=O)c1nc[nH]c1C(=O)N[C@@H](CC(C)C)C(=O)OCc1ccccc1)C(=O)OCc1ccccc1 | 71* | 58 | -6 | · | 0 | 1
O=C(Nc1ccc(F)cc1)N1CC(=O)N2[C@@H](CO)[C@@H](c3ccc(C#Cc4ccc(F)cc4)cc3)[C@@H]2C1 | · | 119* | · | -32 | · | ·
Cc1ccc(S(=O)(=O)NC2c3cccc4cccc(c34)C2Sc2nc(C)cc(C)n2)cc1 (stereo not given) | 98* | 22 | -1 | -4 | 1 | -2
CCOC(=O)[C@@H](C)N(Cc1ccc(OC)cc1)S(=O)(=O)N(Cc1ccccc1)[C@H](C(=O)OC)C(C)C | 92* | 4 | 7 | -25 | 0 | 5
O=S(=O)(Nc1cc(Sc2ncn[nH]2)c(O)c2ccccc12)c1ccccc1 | 18 | 111* | -6 | -47 | 6 | ·
O=C(O)CCC(=O)N1CCN(S(=O)(=O)c2ccc3ccccc3c2)CC1 | -11 | -229 | -6 | 13 | -2 | -1
SMILES | Env fusion inh | PAX8 inh HTS | dFosB activator | GSIS activator | CDK5 p35 inh | Cneo AK release
Cc1noc(C)c1S(=O)(=O)Nc1ccc2c(c1)C(=O)N([C@@H](C)CO)C[C@H](C)[C@@H](CN(C)Cc1ccc(C(F)(F)F)cc1)OCCCC[C@@H](C)O2 | -39[16.7 µM] | 72* | · | -17 | · | 20
CN(CC(=O)NCC(=O)Nc1ccc(F)cc1)CC(=O)Nc1ccc(Cl)c(C(F)(F)F)c1 | · | 16 | -2 | -74 | 2 | 0
O=C(Cc1cccc2ccccc12)NCC(=O)N1CCN(CC(=O)Nc2ccc(F)cc2)CC1 | 65* | 37 | · | -7 | · | 0
C[C@@H]1CN([C@H](C)CO)S(=O)(=O)c2ccc(C3=CCCCC3)cc2O[C@@H]1CN(C)S(=O)(=O)c1ccc(F)cc1 | 58*[16.7 µM] | · | · | 1 | · | -3
COc1ccc(CNC(=O)N(C)C[C@@H]2OCc3ccccc3-c3c(n(C)c4ccccc34)C(=O)N([C@H](C)CO)C[C@@H]2C)cc1 | 85*[16.7 µM] | -19 | · | 12 | · | 59
C[C@@H]1CCCCO[C@@H](CN(C)Cc2ccc(C(F)(F)F)cc2)[C@@H](C)CN([C@@H](C)CO)C(=O)c2cc(NC(=O)Nc3ccc4c(c3)OCO4)ccc2O1 | 5[16.7 µM] | 52 | · | -12 | · | 2
Cc1cccc(C(=O)OCC(=O)c2c(N)n(CC(C)C)c(=O)n(C)c2=O)c1[N+](=O)[O-] | · | -2 | -3 | -29 | 1 | ·
Cc1cc(C)c2c(c1)/C(=N/NC(=O)c1cc(C)oc1C)CCC2 | · | 99* | -2 | -7 | -1 | ·
O=C1c2cccc3cc([N+](=O)[O-])cc(c23)C(=O)N1CCN1CCCC1 | -78 | 90* | 58* | 3 | 0 | 1
Cc1noc(C)c1S(=O)(=O)Nc1ccc2c(c1)C(=O)N([C@H](C)CO)C[C@H](C)[C@H](CN(C)Cc1ccc(-c3ccccc3)cc1)O2 | -17[16.7 µM] | · | · | -40 | · | 2
Nc1nc(N)nc(-c2cccc([N+](=O)[O-])c2)n1 | -16 | -41 | · | 60* | · | -1
COCC(=O)Nc1ccc2c(c1)C(=O)N(C)[C@@H]1CC[C@@H](CC(=O)NCC3CCCCC3)O[C@@H]1CO2 | · | 0 | · | -14 | · | -1
CC(=O)c1cc(-c2ccccc2)n(CC(=O)Nc2cc(C)cc(C)c2)c1C | 13 | -7 | 33* | 4 | 0 | -1
N#Cc1c(NCCN)nc(NCc2ccccc2)c2c1CCN(Cc1ccccc1)C2 | · | · | 24* | · | 3 | ·
Cc1nc(N)nc2c1CCCC2 | · | · | 4 | 43* | -1 | -1
C[C@@H]1CN([C@@H](C)CO)C(=O)c2cc(NC(=O)Nc3ccc4c(c3)OCO4)ccc2O[C@H]1CN(C)Cc1ccc(C(=O)O)cc1 | · | · | · | 20 | · | -4
Cc1ccc(N2C(=O)C(F)(F)C2c2ccccc2)cc1 (stereo not given) | -7 | -7 | -1 | -24 | -2 | 2
Cc1cc(C)cc(NC(=O)Cc2ccc(-n3cccc3)cc2)c1 | 7 | 7 | -11 | 54* | 2 | 4
Cc1ccc(S(=O)(=O)Nc2ccc3c(c2)CC(=O)N([C@@H](C)CO)C[C@H](C)[C@H](CN(C)S(=O)(=O)c2ccc(F)cc2)O3)cc1 | 1[16.7 µM] | -4 | · | -6 | · | 50
